Assay results: PubChem BioAssay AID488910 (Broad Institute, 2010)
Among all 20,000 compounds or so, about 25 (0.1%) were called active. The entries come from a sample that favours actives as a whole. Unmarked numbers belong to inactive results.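 How the source made its calls: active means mean replicate protection from cytokine-induced ATP loss at least 50% and at least 75% of replicates each reaching 50%; inconclusive means meets only one of the two criteria, mean or replicate share; inactive means fails both the mean and replicate share criteria.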

Test: preservation of ATP in cytokine-treated beta cells – cell-based, ATP luminescence, single point, primary screen (AID 488910)
Settings: INS-1E cytokine-induced death, 48 h, at 10 µM, hits give high values, normalised: neutral wells 0, positive control 100
How it was run: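 assay system = INS-1E rat insulinoma cells | amount = 8000 cells per well | medium = phenol-red-free RPMI with 5% fetal bovine serum | doses = one compound concentration, pin transfer | timing = 48 h cytokine plus compound treatment, 10 min reagent incubation | also added = IL-1β, TNF-α and IFN-γ cytokine mix | signal = CellTiter-Glo luminescence measuring cellular ATP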

Compound | protection from cytokine-induced ATP loss
C[C@H]1CN([C@@H](C)CO)C(=O)Cc2cc(NC(=O)NC3CCCCC3)ccc2O[C@@H]1CN(C)Cc1ccc(Oc2ccccc2)cc1 | -49.9%
C[C@H]1CN([C@@H](C)CO)C(=O)c2cccc(NS(=O)(=O)c3cn(C)cn3)c2O[C@@H]1CN(C)C(=O)Nc1ccc(F)cc1 | 11.3%
C[C@@H]1CN([C@H](C)CO)C(=O)Cc2cc(NC(=O)CCCCCC(=O)Nc3ccccc3N)ccc2O[C@H]1CN(C)S(=O)(=O)c1ccc(F)cc1 | 9.28%
C[C@H]1CN([C@@H](C)CO)C(=O)c2cccc(NC(=O)C3CCCCC3)c2O[C@H]1CN(C)C(=O)NC1CCCCC1 | 6.52%
C[C@@H]1CN([C@@H](C)CO)C(=O)c2cccc(NS(=O)(=O)c3cccs3)c2O[C@H]1CN(C)Cc1ccncc1 | 4.56%
CNC[C@@H]1Oc2ccc(NS(=O)(=O)c3c(C)noc3C)cc2CC(=O)N([C@@H](C)CO)C[C@@H]1C | 0.843%
C[C@@H]1CN([C@H](C)CO)C(=O)c2cccc(NS(=O)(=O)c3ccc(F)cc3)c2O[C@@H]1CN(C)S(=O)(=O)c1ccc(Cl)cc1 | 0.697%
C[C@@H]1CN([C@@H](C)CO)C(=O)c2cccc(NC(=O)C3CC3)c2O[C@@H]1CN(C)C | 3.84%
C[C@@H]1CN([C@H](C)CO)C(=O)Cc2cc(NC(=O)Cn3cnnn3)ccc2O[C@H]1CN(C)Cc1ccc(C(F)(F)F)cc1 | 1.99%
C[C@@H]1CN([C@@H](C)CO)C(=O)c2cc(NS(=O)(=O)c3ccccc3)ccc2O[C@@H]1CN(C)Cc1ccc(C(=O)O)cc1 | 5.28%
C[C@@H]1CN([C@H](C)CO)C(=O)Cc2cc(NC(=O)c3ccncc3)ccc2O[C@@H]1CN(C)Cc1ccncc1 | 13.2%
C[C@H](CO)N1C[C@H](C)[C@@H](CN(C)Cc2ccc(Cl)c(Cl)c2)Oc2ccc(NS(=O)(=O)c3ccccc3)cc2C1=O | -24.5%
C[C@@H]1CCCCO[C@H](CN(C)S(=O)(=O)c2ccccc2)[C@@H](C)CN([C@H](C)CO)C(=O)c2cc(NC(=O)Nc3ccc(F)cc3)ccc2O1 | -6.46%
C[C@H](CO)N1C[C@H](C)[C@H](CN(C)Cc2ccccc2)Oc2ccc(NC(=O)Cc3ccccc3)cc2C1=O | 0.0546%
C[C@H]1CN([C@@H](C)CO)C(=O)Cc2cc(NC(=O)Nc3ccc(F)cc3)ccc2O[C@H]1CN(C)C(=O)Nc1ccc(C(F)(F)F)cc1 | -14.8%
Cc1noc(C)c1S(=O)(=O)Nc1ccc2c(c1)C(=O)N([C@@H](C)CO)C[C@@H](C)[C@H](CN(C)Cc1ccc(-c3ccccc3)cc1)O2 | -8.15%
CN(C)CCCOc1ccc(/C=N/NC(=O)c2cccc(C(=O)NO)c2)cc1 | -4.67%
COc1ccc(NC(=O)Nc2ccc3c(c2)C(=O)N([C@H](C)CO)C[C@H](C)[C@H](CN(C)C(=O)Nc2c(C)noc2C)OCCCC[C@@H](C)O3)cc1 | 12%

Compound | protection from cytokine-induced ATP loss
C[C@@H]1CN([C@@H](C)CO)C(=O)c2cccc(NS(=O)(=O)c3ccc(Cl)cc3)c2O[C@@H]1CN(C)Cc1ccccc1 | -3.08%
C[C@H](CO)N1C[C@H](C)[C@H](CN(C)C(=O)Nc2ccc(F)cc2)Oc2c(NC(=O)c3cnccn3)cccc2C1=O | 8.13%
CC(C)NC(=O)N(C)C[C@H]1Oc2c(NC(=O)C3CCCCC3)cccc2C(=O)N([C@@H](C)CO)C[C@H]1C | 10.6%
CC(C)NC(=O)Nc1ccc2c(c1)C(=O)N([C@@H](C)CO)C[C@H](C)[C@@H](CN(C)S(C)(=O)=O)O2 | 2.67%
C[C@H]1CN([C@@H](C)CO)C(=O)c2cccc(NC(=O)Nc3ccccc3)c2O[C@H]1CN(C)S(=O)(=O)c1ccc(Cl)cc1 | -12.7%
Cc1noc(C)c1NC(=O)Nc1cccc2c1O[C@H](CN(C)C(=O)Nc1ccccc1)[C@@H](C)CN([C@H](C)CO)C2=O | 6.69%
Cc1ccc(S(=O)(=O)Nc2cccc3c2O[C@@H](CN(C)S(=O)(=O)c2cccs2)[C@@H](C)CN([C@@H](C)CO)C3=O)cc1 | -0.391%
COc1ccc(CN(C)C[C@H]2Oc3c(NS(=O)(=O)c4ccccc4)cccc3C(=O)N([C@@H](C)CO)C[C@H]2C)cc1 | 2.69%
CC(C)NC(=O)Nc1cccc2c1O[C@H](CN(C)S(=O)(=O)c1cccs1)[C@@H](C)CN([C@H](C)CO)C2=O | 5.81%
Cc1noc(C)c1NC(=O)N(C)C[C@@H]1Oc2c(NC(=O)C3CCCCC3)cccc2C(=O)N([C@H](C)CO)C[C@@H]1C | 10.1%
COc1ccc(NC(=O)N(C)C[C@@H]2Oc3ccc(NC(=O)Nc4ccccc4)cc3CC(=O)N([C@H](C)CO)C[C@@H]2C)cc1 | 9.6%
C[C@H]1CN([C@@H](C)CO)C(=O)Cc2cc(NC(=O)Nc3ccc(F)cc3)ccc2O[C@H]1CN(C)S(=O)(=O)c1ccc(F)cc1 | -1.52%
Cc1ccc(S(=O)(=O)Nc2ccc3c(c2)C(=O)N([C@@H](C)CO)C[C@@H](C)[C@H](CN(C)Cc2ccc(C(=O)O)cc2)O3)cc1 | 3.07%
C[C@H]1CN([C@@H](C)CO)C(=O)c2cc(NS(=O)(=O)c3cccs3)ccc2O[C@@H]1CN(C)C(=O)Nc1ccccc1 | 10.2%
Cc1noc(C)c1S(=O)(=O)N(C)C[C@H]1OCCCC[C@@H](C)Oc2ccc(NC(=O)C3CCCCC3)cc2C(=O)N([C@H](C)CO)C[C@@H]1C | 8.15%
C[C@H]1CN([C@@H](C)CO)C(=O)c2cccc(NC(=O)Nc3ccc(F)cc3)c2O[C@H]1CN(C)S(=O)(=O)c1cn(C)cn1 | 5.6%
Cc1noc(C)c1NC(=O)Nc1ccc2c(c1)C(=O)N([C@H](C)CO)C[C@@H](C)[C@@H](CN(C)Cc1ccccc1)O2 | 2.87%
C[C@@H]1CN([C@H](C)CO)C(=O)c2cccc(NC(=O)CCCCCC(=O)Nc3ccccc3N)c2O[C@H]1CN(C)CC1CCCCC1 | 4.11%
